Only some compounds are listed: those with a hit (about 2.3% of all), similar ones and a draw of the others.
ADAM10 inh: human ADAM10 inhibitors, primary screen, biochemical, QFRET, HTS. Disintegrin and metalloproteinase domain-containing protein 10 (Homo sapiens), O14672. recombinant ADAM10, EDANS/DABCYL FRET peptide cleavage, 3 h. inhibition, % at 7 µM. 0.62% of 370,000 active;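 active means inhibition above a per-campaign cutoff equal to the mean of compounds falling between control-based bounds plus 3 SD, cut at about 20% in these data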;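 further: 0% = DMSO wells while the 100% control is not disclosed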
Target sequence (O14672 214-748 limits assumed): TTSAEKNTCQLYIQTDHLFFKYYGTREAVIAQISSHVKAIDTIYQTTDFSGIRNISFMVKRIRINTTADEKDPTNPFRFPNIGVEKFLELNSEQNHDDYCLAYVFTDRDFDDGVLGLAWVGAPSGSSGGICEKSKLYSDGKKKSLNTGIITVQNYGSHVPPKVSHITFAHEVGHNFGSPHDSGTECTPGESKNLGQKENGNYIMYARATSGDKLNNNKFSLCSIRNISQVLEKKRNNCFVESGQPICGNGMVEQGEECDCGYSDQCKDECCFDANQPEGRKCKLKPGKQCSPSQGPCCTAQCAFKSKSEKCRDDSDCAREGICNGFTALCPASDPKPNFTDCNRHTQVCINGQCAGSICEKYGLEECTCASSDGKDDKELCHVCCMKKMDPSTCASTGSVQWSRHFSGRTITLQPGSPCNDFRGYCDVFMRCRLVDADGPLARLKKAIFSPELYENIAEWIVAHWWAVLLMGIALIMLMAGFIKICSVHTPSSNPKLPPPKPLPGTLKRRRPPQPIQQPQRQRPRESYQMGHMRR
PLCg1 inh: PLC-gamma1 enzyme inhibitors, primary screen, biochemical, fluorescence, purified enzyme | fluorogenic substrate | 0.84% of 370,000 active | AID 720700, 2013 | 1-phosphatidylinositol 4,5-bisphosphate phosphodiesterase gamma-1 (Homo sapiens), P19174 | inhibition, % at 12.2 µM; in the data active means inhibition above about 9.5%
PLCb3 inh: human PLC-beta3 inhibitors, primary screen, biochemical, fluorescence; 0.18% of 370,000 active; inhibition, % at 12.2 µM; AID 720704, 2013; 1-phosphatidylinositol 4,5-bisphosphate phosphodiesterase beta-3 (Homo sapiens), Q01970; Purified PLC-beta3, fluorogenic substrate; in the data active means inhibition above about 11%;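 further: 0% = median of compound wells on plate and 100% = full blocker control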
Tn7 DDE FP: inhibitors of Tn7 peptide binding to fibrin DD(E), primary screen, biochemical, fluorescence polarization, human fibrin, Tn7 probe; Fibrinogen beta chain (Homo sapiens), P02675; FP displacement of FITC-Tn7 peptide from fibrin DD(E); 0% = median of compound wells per plate; inhibition, % at 8.3 µM; 0.13% of 370,000 active; AID 720508, 2013;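 active means inhibition above the mean of compounds falling within the control limits plus 3 SD of them, cut at about 14% in these data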;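 further: 0% = plate median of compound wells and 100% = 10 µM Aha-Tn7 peptide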
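Measure: % inhibition scaled between sample-field median and high-control FP; Test system: human fibrin DD(E); Quantity: 2 µM final DD(E) protein; Doses: one dose, 8.3 µM nominal; Schedule: compound with protein 10 min, then 3 h after probe, room temperature; Detection: fluorescence polarization; Medium: Tris buffer with calcium and detergent, pH 7.8.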
DDE Tn6 FP inh: inhibitors of Tn6 peptide binding to fibrin DD(E), primary screen, biochemical, fluorescence polarization, human fibrin, Tn6 probe | AID 720509, 2013 | Fibrinogen beta chain (Homo sapiens), P02675 | Fibrin DD(E) TRITC-Tn6 fluorescence polarization displacement | inhibition, % at 8.3 µM | 0.21% of 370,000 active;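 active means inhibition above a per-campaign cutoff: mean of compounds within control limits plus 3 SD, cut at about 15% in these data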;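 further: 0% = median of all compound wells on the plate and 100% = blocking peptide control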
ADAM17 inh: ADAM17 inhibitors, primary screen, biochemical, QFRET; Disintegrin and metalloproteinase domain-containing protein 17 (Homo sapiens), P78536; recombinant ADAM17, EDANS/DABCYL FRET peptide cleavage; inhibition, % at 6.95 µM; 0.83% of 370,000 active;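 active means inhibition above the mean of compounds lying between control limits plus 3 SD, set per campaign, cut at about 8.5% in these data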;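 further: 0% = DMSO-only wells as the low control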
DDE Tn7 confirm: inhibitors of Tn7 peptide binding to fibrin DD(E), confirmation, biochemical, fluorescence polarization, human fibrin, Tn7 probe; shares compounds with Tn7 DDE FP; FP displacement of TRITC-Tn7 peptide from DD(E); 0% set at plate's compound-well median; inhibition, % at 8.3 µM; 5% of 460 active;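 active means inhibition above the campaign cutoff, the mean of compounds within control limits plus 3 SD, cut at about 14% in these data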;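 further: 100% = median FP of high control wells holding Aha-Tn7 inhibitor peptide; displacers lower polarization since freed probe rises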
Tn7 DDE ctr: counter-screen for inhibitors of Tn7 peptide binding to fibrin DD(E); shares compounds with Tn7 DDE FP; TRITC-Tn7 probe displacement, fluorescence polarization; inhibition, % at 8.3 µM; 3% of 460 active;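 active means inhibition above the cutoff, the mean of compounds lying between the control bounds plus 3 SD of those compounds, cut at about 17% in these data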;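 further: 0% = median of compound sample wells and 100% = excess unlabeled Aha-Tn7 peptide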
* marks the source's active call; other numbers are inactive results; i = inactive; / = no result given.

SMILES	ADAM10 inh	PLCg1 inh	PLCb3 inh	Tn7 DDE FP	DDE Tn6 FP inh	ADAM17 inh	DDE Tn7 confirm	Tn7 DDE ctr
COC(=O)C1=C(C(=O)OC)[C@@]2([C@@H](Cc3ccc(C)cc3)Nc3ccccc3)C=C[C@@H]1O2	13	-1	-3	-4	-5	6	/	/
O=S(=O)(CC1NCCc2ccccc21)NCc1ccccc1 (centres undefined)	4	-2	0	-6	2	0	/	/
O=C(c1ccc(Cl)c(Cl)c1)N1CCN(c2ccnc3cc(Cl)ccc23)CC1	9	-4	-9	4	-3	3	/	/
CCOC(=O)CSc1nc(NCc2ccco2)c2ccccc2n1	-17	-3	1	15*	-3	-6	1	-2
CCOC(=O)c1ccc(NC(=O)c2nc[nH]c2C(=O)N2CCN(C(=O)OC(C)(C)C)CC2)cc1	0	7	3	-7	-8	0	/	/
CC(=O)c1cccc(-c2ccnc3c2CC(C(=O)Nc2cccc(OC(F)(F)F)c2)O3)c1 (centres undefined)	-4	-1	3	-3	-2	-2	/	/
Cc1cc2nc3c(=O)n(C4CCCCC4)c(=O)[nH]c3nc2cc1N	-31	-177	-193	25*	-4	-17	17*	8
O=c1ccc(-c2ccc(S(=O)(=O)N3CCCCC3)o2)n[nH]1	-14	-7	-19	14*	6	-6	-1	0
COc1ccc(C2CC2/C(=N/O)c2ccccc2)cc1 (centres undefined)	-4	3	-4	-4	-13	1	/	/
CC(C)(C)OC(=O)C(Oc1ccccc1[N+](=O)[O-])C(=O)OC(C)(C)C	-17	4	-2	19*	11	-4	1	11
C#CCNc1ccc([N+](=O)[O-])cc1	-2	1	3	19*	-1	0	14	2
COCCNC(=O)c1[nH]c(C(F)(F)F)nc1-c1ccccc1	5	0	1	15*	2	1	8	2
Cc1ccc(S(=O)(=O)Oc2ccccc2/C=N/O)cc1	5	1	1	1	1	2	/	/
O=C(CN1N=C(C(F)(F)F)CC1(O)c1ccc([N+](=O)[O-])cc1)c1ccccc1 (centres undefined)	7	-3	-5	6	-3	-2	/	/
CCC(C(=O)NC1CCCC1)n1c(-c2ccnc3ccccc23)nc2ccccc21 (centres undefined)	-10	-3	-5	-1	1	-3	/	/
Cc1[nH]c2c(C)cccc2c(=O)c1CN1CCCCCC1	-3	-5	-11	16*	4	-5	5	4
CC(=O)c1nc(N2C(=O)CC(Cc3cccc(C)c3)C2=O)sc1C (centres undefined)	-3	7	-5	16*	-6	-8	2	2
O=C(O)c1ccccc1C1=Nc2ccc(O)cc2Oc2cc(O)ccc21	1	-14	-22	35*	9	-1	5	-6
CCN(CC)C(=O)CC[C@H]1CC[C@]2(CCCN(C(=O)c3ccccc3)C2)O1	-14	3	-5	6	0	-7	/	/
Cn1c(=O)c2cc(S(=O)(=O)N3CCN(Cc4ccccc4)CC3)ccc2n(C)c1=O	-4	1	1	0	-3	-2	/	/
CCOc1cc(/C=C2\CCCc3c2nc2ccccc2c3C(=O)O)ccc1OC	-62	i	i	64*	-1	-31	31*	-2
COc1ccc(OC)c(CN2C(=O)CCCCC2(C)c2nnnn2C2CCCC2)c1 (centres undefined)	-2	-3	6	2	-2	-1	/	/
Oc1ccc(CNc2cccnc2)c2cccnc12	9	-1	1	2	-2	3	/	/
O=C(CSc1nnc(CNC(=O)c2ccco2)o1)Nc1cccc(Cl)c1	2	0	-5	16*	1	-3	-1	-4
CCN(CC)S(=O)(=O)c1cc(NC(=O)C2CCN(c3ncnc4sc(C)c(C)c34)CC2)ccc1Cl	1	-2	-7	6	-2	0	/	/
SMILES	ADAM10 inh	PLCg1 inh	PLCb3 inh	Tn7 DDE FP	DDE Tn6 FP inh	ADAM17 inh	DDE Tn7 confirm	Tn7 DDE ctr
O=S(=O)(c1ccc(SCc2ccc(Br)cc2)nc1)N1CCCCC1	-1	2	-5	14*	3	-2	-5	-10
OCCOCCn1c(C(CO)Nc2nc(-c3ccccc3Br)cs2)nc2ccccc21 (centres undefined)	-7	-1	-5	14*	4	-1	4	5
Cc1cc(C)nc(NS(=O)(=O)c2ccc(NC(=O)C3(c4ccc([N+](=O)[O-])cc4)CCCC3)cc2)n1	0	-3	-2	6	6	0	/	/
Cc1cccc(NC(=O)[C@@H]2CC(=O)O[C@@H]2c2ccccc2)c1C	-12	-3	0	3	5	-3	/	/
CCOC(=O)C(C)(C)Oc1cccc2c1S(=O)(=O)c1ccccc1-2	-10	-8	-13	14*	0	-5	2	1
CC(C)C[C@@H]1COc2cc(N3CCCC3)ccc2S(=O)(=O)N1C	5	1	0	-15	4	1	/	/
CCCCCn1nnnc1C1(C)CN(S(C)(=O)=O)CC(=O)N1Cc1ccco1 (centres undefined)	0	-1	2	-6	-1	1	/	/
C[C@H]1[C@@H](OC(=O)N2CCN(c3ccccc3)CC2)CC[C@@]23CCCN2C(=O)CCC[C@@H]13	-2	2	1	1	2	-3	/	/
O=C1CCN2C=Nc3cccc4ccc1c2c34	-230	i	i	63*	3	-75	30*	-8
Cc1nn(-c2ccccc2)c(Cl)c1C(=O)NCc1ccccc1F	-3	-1	-4	-4	4	-5	/	/
O=C(N/N=C/c1sc(=O)[nH]c1-[n+]1ccc2ccccc2c1)c1ccccc1[O-]	-111	-93	-155	20*	-5	-31	4	2
O=C1C=C(NNC(=O)c2ccncc2)CC(c2ccccc2)C1 (centres undefined)	-1	-97	-140	29*	5	-2	-7	-15
COc1ccccc1NS(=O)(=O)c1cc(NC(=O)C(C)C)ccc1N1CCCCC1	12	2	0	-2	-1	7	/	/

High-throughput results from PubChem BioAssay.
